Compound activity deposited in PubChem BioAssay by several laboratories.
An excerpt weighted towards active compounds, which were near 5.1% of everything screened.
APP 5'UTR act: activators of APP 5'UTR luciferase reporter, primary screen, SH-SY5Y cells; SH-SY5Y APP 5'UTR luciferase reporter, luminescence; zero percent = DMSO vehicle wells; activation, % at 2 µM; hit rate 1% among 190,000; AID 1276, 2008;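 active = activation above a set limit, based on mean plus 3 SD of controls, cut at about 140% in these data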
STAT3 inh: IL-6 driven STAT3 reporter inhibitors, primary screen, U3A cells, luciferase, luminescence, MLSCN library; IL-6 STAT3-luciferase reporter; host cell line lacks STAT1; hit rate 0.89% among 190,000; AID 862, 2007; inhibition, % at 5.5 µM;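 active = inhibition above the mean inhibition across all screened compounds plus 3 SD, cut at about 44% in these data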
STAT3 act: IL-6 driven STAT3 reporter potentiators, primary screen, U3A cells, luciferase, luminescence, MLSCN library; AID 871, 2007; IL-6 STAT3-luciferase reporter; 100% = signal with IL-6 EC80 alone; hit rate 0.91% among 190,000; activation (% of control), % at 5.6 µM;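 active = activation above the screen-wide mean of compound activation plus 3 SD, cut at about 130% in these data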
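System – human U3A cells carrying STAT3-luciferase construct · Probe or stimulus – Interleukin-6, 33 ng/mL · Schedule – compound 1 h, then IL-6 6 h at 37 °C · Signal – luminescence from STAT3-driven luciferase reporter · Evaluation – percent of IL-6-only median luminescence · Benchmarks – IL-6-only high control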
NF-kB expr up: activators of NF-kB expression in neurons, primary screen, cell-based, HTS; human neuronal cells, NF-kB reporter expression; active compounds read high; fold change at 12.5 µM; hit rate 1.6% among 190,000; in the data active = fold change above about 3.3
STAT1 activator: STAT1 signaling activators, primary screen, cell-based, HTS, luciferase reporter. NIH 3T3 STAT1-luciferase reporter, IFN-gamma, luminescence; 100% = IFN-gamma alone, no compound. activation (% of control), % at 5.5 µM. hit rate 2.6% among 200,000. AID 932, 2007;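 active = activation above the screen-wide mean activation plus 3 SD, cut at about 130% in these data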
STAT1 inh: STAT1 signaling inhibitors, primary screen, cell-based, HTS, luciferase reporter | AID 920, 2007 | inhibition, % at 5.5 µM | hit rate 0.35% among 200,000 | NIH 3T3 STAT1-luciferase reporter, IFN-gamma, luminescence;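 active = inhibition above a set limit, the mean inhibition across all tested compounds plus 3 SD, cut at about 34% in these data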
Large screens that a line does not name were inactive.

O=C(NCc1cccnc1)C1COc2ccccc2O1 (stereo not given)	none
COC(=O)c1ccc(C(=O)N(CCN(C)C)c2nc3c(Cl)cccc3s2)cc1	none
COc1cccc(OC)c1Nc1nc(C)nc2c1nnn2Cc1ccccc1Cl	none
COc1ccccc1-c1ccc(Nc2ccc(C(=O)N3CCOCC3)cc2)nn1	none
O=C(CSc1nnc(-c2cccs2)o1)c1cccs1	STAT1 activator 141
O=C(c1ccc([N+](=O)[O-])cc1)N1CCSC1c1cccc(Cl)c1 (stereo not given)	none
Cc1nc(N2CCN(S(=O)(=O)c3ccccc3C#N)CC2)c2c(-c3cccs3)csc2n1	none
O=c1oc2ccccc2n1CSC1=NCCS1	NF-kB expr up 4.2
Cc1ccc(C(OCC(C)(C)C[N+](C)(C)C)c2ccccc2)cc1 (stereo not given)	none
Cc1cc(C)n2ncc(C(=O)NCc3ccc(Cl)cc3)c2n1	none
Cc1nn(-c2ccccn2)c(C)c1Oc1ccccc1O	none
Cn1c(CSc2nc3ccccc3s2)nc2ccccc21	STAT1 activator 142
N#CC(c1ccc(Cl)cc1)(c1ncc(C(F)(F)F)cc1Cl)N1CCOCC1 (stereo not given)	none
CCCN(C(=O)c1ccco1)c1nnc(-c2cccc(C)c2)s1	none
CCCCOc1ccc(-c2cn3ccccc3n2)cc1[N+](=O)[O-]	NF-kB expr up 4.6, STAT1 activator 132
CCc1ccc2oc(-c3cc(N=Cc4cccc(OC)c4O)ccc3O)nc2c1	APP 5'UTR act 161.9, NF-kB expr up 4.16
CCN1C(=C(C#N)C#N)C=Cc2cc(C)ccc21	none
CN(C)c1ccc([C@@H]2[C@@H]([N+](=O)[O-])[C@H]3C=Cc4ccccc4N3[C@H]2C(=O)c2ccc(Cl)cc2)cc1	STAT3 act 145
O=C1c2ccccc2S(=O)(=O)N1CC1CC(c2ccc(Cl)cc2)=NO1 (stereo not given)	STAT1 activator 139
O=C(N/N=C/c1ccc(Br)s1)c1c[nH]c2ccccc12	STAT1 activator 138
Cn1nc(C(=O)OCc2ccc(F)cc2)c2ccccc2c1=O	none
CSc1nc2ccc(NC(=O)c3ccco3)cc2s1	NF-kB expr up 4.03, STAT1 activator 139.5
CC(C)OCCCNS(=O)(=O)c1ccc2ccccc2c1	none
CC(C)N(Cc1ccccc1)C(=O)COC(=O)c1ccc2c(c1)OCCO2	none
Cc1ccc(CNS(=O)(=O)/C=C/c2ccc3c(c2)OCO3)cc1	none (no result: APP 5'UTR act)
CCCc1nc2ccccc2c(=O)n1-c1ccc(C(=O)OCC)cc1	none
CCc1ccc(C(=O)Nc2nnn(CC)n2)cc1	NF-kB expr up 3.7
COc1ccccc1Nc1ncc(-c2cccs2)s1	STAT3 act 156, NF-kB expr up 5.1, STAT1 activator 136
CN1c2ccccc2C(=O)NC1c1ccc(Cl)cc1 (stereo not given)	none
COc1ccc(CCN=C(N)NS(=O)(=O)c2ccc(F)cc2)cc1	none
Clc1ccc(/C=C/c2nc3ccccc3[nH]2)c(Cl)c1	APP 5'UTR act 221, STAT3 inh 87, STAT1 inh 68
N/C(=N\OC(=O)c1cccc(Cl)c1)c1ccncc1	STAT1 activator 141
Cc1ccc(C(=O)N/N=C2\CCCc3ccccc32)c(C)c1	STAT1 activator 129
Cc1ccc(CNC(=O)CN(Cc2ccccc2)S(C)(=O)=O)cc1	none
Nc1ccc(Nc2ccccc2N)cc1	none
Cc1ccc(CNCCC2=CCCCC2)cc1	none
Cc1cccc(C)c1NC(=O)CNCC(=O)N(C)C	none
Cc1cccc(-n2ncc3c(NCc4cccs4)ncnc32)c1	STAT1 activator 131
Cn1cccc1C(=O)C(=O)Nc1ccccc1C(F)(F)F	STAT1 activator 139
COC(=O)c1ccc(NC(=O)CCN2CCN(Cc3ccccc3)CC2)cc1	none
O=C(N/N=C/c1cccc(F)c1)c1ccc(Cl)cc1	STAT1 activator 138
CCC(C)(C)c1ccc2c(c1)C(=O)c1ccccc1C2=O	APP 5'UTR act 182
Brc1ccc(-c2csc(/N=C/N3CCOCC3)n2)cc1	STAT1 activator 136
O=C(Nc1ccc(Cl)cc1)C(c1ccccc1)N(CCO)CCO (stereo not given)	NF-kB expr up 4.3
CCOCCCNC(=O)NC(=O)CN1CCN(S(=O)(=O)c2ccc3c(c2)OCCO3)CC1	none
Cc1[nH]n(-c2cccc(Cl)c2)c(=O)c1C=NCC(C)C	STAT1 activator 144
Cc1c(C(=O)N2CCc3ccccc3C2)oc2ccc(S(=O)(=O)N3CC(C)CC(C)C3)cc12 (stereo not given)	none
COc1ccc(Nc2cccc(Cl)c2)c(C(=O)O)c1	NF-kB expr up 3.57
CN(/N=C/c1cccnc1)c1cnc2ccccc2n1	APP 5'UTR act 170, STAT3 act 152, STAT1 activator 172
Clc1ccc(CN=C2Nc3ccccc3CS2)cc1	NF-kB expr up 4.81
CN=C1S/C(=C\c2cn(C(C)=O)nc2-c2ccccc2)C(=O)N1C	none (no result: NF-kB expr up)
Cc1ccc(S(=O)(=O)NC(=O)c2cc(C)n(C3CC3)c2C)cc1	none
Cc1ccc(S(=O)(=O)N2CCC(=O)N(C(COCc3ccc(Cl)cc3)Cc3ccccc3)CC2)cc1 (stereo not given)	none
CC(/C=N/NC(=O)c1cccs1)=C\c1ccccc1	APP 5'UTR act 188, NF-kB expr up 8.5, STAT1 activator 134
CCC1Oc2ccccc2N(CC(=O)NCc2ccco2)C1=O (stereo not given)	none
COc1cccc(-n2nnc3c(=O)n(CC(=O)Nc4ccc(C)cc4)cnc32)c1	none
CCCCNc1cc(F)nc(N)n1	none
Cc1cccc(NC(=O)CCSc2ccccn2)c1	none
CC(C)(C)C(=O)Nc1ccc(N=Nc2ccccc2)cc1	STAT3 inh 88, STAT1 inh 67
COc1ccc(CN2CCN(CCC(C)C)C(CCO)C2)cc1Cn1cncn1 (stereo not given)	none
N#C/C(=C1/CCCCCN1)c1nc2ccccc2[nH]1	STAT1 activator 130
CCCC(=O)c1ccc(N2CCCCC2)c(F)c1	STAT1 activator 130
O=c1oc2ccccc2cc1-c1csc(NN=C2CCCCC2)n1	none
Cc1cc(C)nc(Nc2n[nH]c(-c3ccc(N)cc3)n2)n1	STAT1 activator 156 (no result: APP 5'UTR act)
Cc1ccc(OCc2nc(-c3ccccn3)n[nH]2)cc1	NF-kB expr up 13
O=C(CNC(=O)c1cccc(F)c1)N/N=C/C=C/c1ccccc1	none
O=C(/C=C/Nc1ccccc1Br)c1ccccn1	STAT3 inh 109, STAT1 inh 94
OC(CNC1CCCCC1)COCCOc1ccc(Br)cc1 (stereo not given)	none
Cc1ccccc1-c1noc(-c2ccc(Cl)cc2)n1	NF-kB expr up 3.4
O=C(C1=C[C@H](c2coc3ccccc3c2=O)C[C@H](OCCCCO)O1)N1CCOCC1	none (no result: STAT3 inh, STAT3 act)
Cc1cccc(-n2ncc3c(NCc4ccco4)ncnc32)c1	STAT1 activator 130
CC(C)(C)n1ncc2c(=O)n(CC(=O)c3ccc(Cl)cc3)cnc21	STAT1 activator 154
